From ChEMBL document CHEMBL4422636, “Investigation of the structural requirements for N-methyl-D-aspartate receptor positive and negative allosteric modulators based on 2-naphthoic acid” (Eur J Med Chem, 2019)
Active and inactive are the calls of the source. No cut-off for these calls is given here.

How the values were obtained:
[1] = biological target: Glutamate receptor ionotropic, NMDA 2C (Rattus norvegicus) (UniProt Q00961); assay: Allosteric modulation of rat GluN2C expressed in Xenopus laevis oocytes assessed as L-glutamate/glycine-induced current response at 100 uM at holding potential -60 mV by two-electrode voltage clamp method relative to L-glutamate/glycine; assay type: cell-based
Sequence of Glutamate receptor ionotropic, NMDA 2C (Rattus norvegicus) (Q00961 20-1237 limits assumed): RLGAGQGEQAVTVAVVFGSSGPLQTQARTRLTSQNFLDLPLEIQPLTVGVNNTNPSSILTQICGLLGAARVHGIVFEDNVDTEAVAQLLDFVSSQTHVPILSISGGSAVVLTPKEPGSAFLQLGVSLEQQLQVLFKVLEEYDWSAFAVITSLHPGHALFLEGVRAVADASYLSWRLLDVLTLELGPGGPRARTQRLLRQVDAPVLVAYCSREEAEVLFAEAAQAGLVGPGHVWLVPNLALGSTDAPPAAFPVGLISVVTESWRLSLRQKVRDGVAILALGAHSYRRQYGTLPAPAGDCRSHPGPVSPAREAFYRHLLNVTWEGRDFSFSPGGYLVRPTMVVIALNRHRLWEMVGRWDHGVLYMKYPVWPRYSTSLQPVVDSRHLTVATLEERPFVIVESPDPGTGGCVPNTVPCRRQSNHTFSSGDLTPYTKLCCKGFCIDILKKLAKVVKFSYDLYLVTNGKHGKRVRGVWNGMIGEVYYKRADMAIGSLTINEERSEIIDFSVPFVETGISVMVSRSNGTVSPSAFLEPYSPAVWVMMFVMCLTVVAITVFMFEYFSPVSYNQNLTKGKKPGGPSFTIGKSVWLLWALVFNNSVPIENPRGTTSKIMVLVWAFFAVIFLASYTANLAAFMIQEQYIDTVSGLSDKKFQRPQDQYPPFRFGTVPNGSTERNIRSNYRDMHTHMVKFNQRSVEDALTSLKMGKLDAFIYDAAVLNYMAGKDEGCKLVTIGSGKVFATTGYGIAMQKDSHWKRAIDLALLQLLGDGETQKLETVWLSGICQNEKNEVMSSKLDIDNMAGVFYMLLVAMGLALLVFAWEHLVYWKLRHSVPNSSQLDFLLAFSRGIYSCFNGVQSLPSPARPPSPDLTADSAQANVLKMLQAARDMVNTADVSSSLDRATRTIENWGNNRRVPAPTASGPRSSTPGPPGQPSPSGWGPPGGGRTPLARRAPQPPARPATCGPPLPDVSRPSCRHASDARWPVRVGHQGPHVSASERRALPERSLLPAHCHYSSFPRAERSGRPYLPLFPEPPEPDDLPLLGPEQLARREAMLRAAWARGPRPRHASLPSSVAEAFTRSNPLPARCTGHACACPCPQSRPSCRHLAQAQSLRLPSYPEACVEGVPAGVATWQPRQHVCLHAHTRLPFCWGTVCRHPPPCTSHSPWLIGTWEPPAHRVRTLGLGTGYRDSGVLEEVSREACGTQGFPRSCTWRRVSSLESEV
Summary of the method: (§1)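 GluN1a with one GluN2 subunit; RNAs mixed 1:1–3 molar, 15–30 ng total injected into Xenopus oocytes, which were held in ND-96 at 17°C for 1–5 days. TEVC at −60 mV in 116 mM NaCl, 2 mM KCl, 0.3 mM BaCl2, 5 mM HEPES, pH 7.4. […] Reported as % of agonist-alone response, mean ± s.e.m., n≥4.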

[2] = Solubility of the compound at 100 uM; assay type: physicochemical
Summary of the method: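 Compounds were inspected for visible precipitation at the concentrations used in the oocyte assays.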

[3] = biological target: Glutamate receptor ionotropic, NMDA 2D (Rattus norvegicus) (UniProt Q62645); assay: Allosteric modulation of rat GluN2D expressed in Xenopus laevis oocytes assessed as L-glutamate/glycine-induced current response at 100 uM at holding potential -60 mV by two-electrode voltage clamp method relative to L-glutamate/glycine; assay type: cell-based; summary of the method: as §1
[4] = biological target: Glutamate receptor ionotropic, NMDA 2A (Rattus norvegicus) (UniProt Q00959); assay: Allosteric modulation of rat GluN2A expressed in Xenopus laevis oocytes assessed as L-glutamate/glycine-induced current response at 100 uM at holding potential -60 mV by two-electrode voltage clamp method relative to L-glutamate/glycine; assay type: cell-based; summary of the method: as §1
Sequence of Glutamate receptor ionotropic, NMDA 2A (Rattus norvegicus) (Q00959 23-1464 limits assumed): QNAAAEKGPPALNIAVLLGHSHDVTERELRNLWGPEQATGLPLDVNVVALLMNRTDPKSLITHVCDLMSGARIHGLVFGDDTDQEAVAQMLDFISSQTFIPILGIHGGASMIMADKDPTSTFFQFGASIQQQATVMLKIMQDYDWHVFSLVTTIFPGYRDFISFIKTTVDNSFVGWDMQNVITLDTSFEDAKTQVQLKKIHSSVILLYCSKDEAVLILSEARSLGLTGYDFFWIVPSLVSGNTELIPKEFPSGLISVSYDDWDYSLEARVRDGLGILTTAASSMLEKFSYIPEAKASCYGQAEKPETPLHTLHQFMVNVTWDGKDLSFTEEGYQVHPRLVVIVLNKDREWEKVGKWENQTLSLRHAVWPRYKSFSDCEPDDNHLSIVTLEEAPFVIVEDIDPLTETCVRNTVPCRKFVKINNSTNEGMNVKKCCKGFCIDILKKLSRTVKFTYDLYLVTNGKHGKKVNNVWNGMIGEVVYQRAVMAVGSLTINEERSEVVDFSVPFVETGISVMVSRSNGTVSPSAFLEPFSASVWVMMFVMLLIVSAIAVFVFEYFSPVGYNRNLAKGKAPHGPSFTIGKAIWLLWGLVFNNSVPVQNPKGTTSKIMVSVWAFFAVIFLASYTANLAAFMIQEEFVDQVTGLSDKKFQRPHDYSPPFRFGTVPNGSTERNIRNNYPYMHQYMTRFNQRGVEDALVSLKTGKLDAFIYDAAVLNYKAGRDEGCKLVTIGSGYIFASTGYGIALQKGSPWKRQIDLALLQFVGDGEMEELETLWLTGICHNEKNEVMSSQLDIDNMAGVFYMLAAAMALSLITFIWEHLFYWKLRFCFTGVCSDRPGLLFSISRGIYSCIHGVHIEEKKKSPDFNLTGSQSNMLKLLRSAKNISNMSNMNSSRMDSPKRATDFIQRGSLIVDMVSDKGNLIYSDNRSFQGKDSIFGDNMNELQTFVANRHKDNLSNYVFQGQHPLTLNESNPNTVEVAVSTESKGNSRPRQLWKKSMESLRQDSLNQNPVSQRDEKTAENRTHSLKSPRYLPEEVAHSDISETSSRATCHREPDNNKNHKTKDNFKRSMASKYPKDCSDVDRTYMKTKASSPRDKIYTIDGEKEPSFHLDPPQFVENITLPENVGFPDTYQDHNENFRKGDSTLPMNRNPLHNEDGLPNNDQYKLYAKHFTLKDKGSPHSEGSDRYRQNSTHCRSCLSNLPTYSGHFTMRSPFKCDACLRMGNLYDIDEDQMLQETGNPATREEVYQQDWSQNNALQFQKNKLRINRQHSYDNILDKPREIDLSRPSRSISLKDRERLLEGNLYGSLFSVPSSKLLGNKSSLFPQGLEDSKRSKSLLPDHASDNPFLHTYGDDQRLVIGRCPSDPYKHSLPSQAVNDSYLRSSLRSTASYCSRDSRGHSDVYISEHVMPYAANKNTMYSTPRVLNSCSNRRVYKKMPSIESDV

[5] = biological target: Glutamate receptor ionotropic, NMDA 2B (Rattus norvegicus) (UniProt Q00960); assay: Allosteric modulation of rat GluN2B expressed in Xenopus laevis oocytes assessed as L-glutamate/glycine-induced current response at 100 uM at holding potential -60 mV by two-electrode voltage clamp method relative to L-glutamate/glycine; assay type: cell-based; summary of the method: as §1
Sequence of Glutamate receptor ionotropic, NMDA 2B (Rattus norvegicus) (Q00960 27-1482 limits assumed): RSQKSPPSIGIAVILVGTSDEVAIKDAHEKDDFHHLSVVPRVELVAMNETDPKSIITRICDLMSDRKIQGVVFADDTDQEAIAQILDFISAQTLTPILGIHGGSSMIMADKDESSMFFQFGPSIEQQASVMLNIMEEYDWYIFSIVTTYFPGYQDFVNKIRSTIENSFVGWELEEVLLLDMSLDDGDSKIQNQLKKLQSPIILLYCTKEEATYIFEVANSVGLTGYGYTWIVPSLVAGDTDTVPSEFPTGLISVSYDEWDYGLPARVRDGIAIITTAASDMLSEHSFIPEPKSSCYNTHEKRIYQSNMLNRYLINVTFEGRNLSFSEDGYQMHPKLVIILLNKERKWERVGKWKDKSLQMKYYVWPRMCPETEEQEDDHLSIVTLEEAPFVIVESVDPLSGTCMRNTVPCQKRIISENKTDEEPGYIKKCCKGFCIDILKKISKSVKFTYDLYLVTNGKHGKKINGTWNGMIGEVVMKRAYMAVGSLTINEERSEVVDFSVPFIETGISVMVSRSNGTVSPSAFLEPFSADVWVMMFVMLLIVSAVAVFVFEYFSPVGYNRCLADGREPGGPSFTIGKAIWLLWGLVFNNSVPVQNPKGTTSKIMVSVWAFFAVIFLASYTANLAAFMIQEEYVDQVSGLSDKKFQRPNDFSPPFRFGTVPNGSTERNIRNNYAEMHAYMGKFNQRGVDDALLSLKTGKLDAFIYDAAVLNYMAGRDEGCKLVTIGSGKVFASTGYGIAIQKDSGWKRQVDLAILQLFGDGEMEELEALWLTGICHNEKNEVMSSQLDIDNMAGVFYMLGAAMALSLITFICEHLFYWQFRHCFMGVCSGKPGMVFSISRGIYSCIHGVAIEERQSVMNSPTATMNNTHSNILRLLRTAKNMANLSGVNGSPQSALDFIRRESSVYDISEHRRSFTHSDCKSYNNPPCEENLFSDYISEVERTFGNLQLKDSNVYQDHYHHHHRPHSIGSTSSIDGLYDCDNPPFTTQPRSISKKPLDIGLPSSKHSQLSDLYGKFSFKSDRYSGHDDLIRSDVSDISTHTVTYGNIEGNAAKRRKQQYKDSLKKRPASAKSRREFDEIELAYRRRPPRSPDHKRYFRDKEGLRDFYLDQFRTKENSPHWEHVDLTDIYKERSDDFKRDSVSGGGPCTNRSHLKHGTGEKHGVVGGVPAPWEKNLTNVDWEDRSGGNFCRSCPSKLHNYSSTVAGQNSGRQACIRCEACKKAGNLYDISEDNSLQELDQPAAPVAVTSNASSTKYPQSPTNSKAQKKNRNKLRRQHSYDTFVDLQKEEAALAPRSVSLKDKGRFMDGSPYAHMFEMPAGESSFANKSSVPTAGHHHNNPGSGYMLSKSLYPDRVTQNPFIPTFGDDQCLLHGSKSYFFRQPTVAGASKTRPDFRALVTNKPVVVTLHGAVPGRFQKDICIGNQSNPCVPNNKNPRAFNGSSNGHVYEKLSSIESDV

[6] = biological target: Glutamate receptor ionotropic, NMDA 2C (Rattus norvegicus) (UniProt Q00961); assay: Agonist activity at rat GluN2C expressed in Xenopus laevis oocytes assessed effect on current response at holding potential -60 mV by two-electrode voltage clamp method relative to L-glutamate/glycine; assay type: cell-based; summary of the method: as §1
[7] = biological target: Glutamate receptor ionotropic, NMDA 2B (Rattus norvegicus) (UniProt Q00960); assay: Agonist activity at rat GluN2B expressed in Xenopus laevis oocytes assessed as effect on current response at holding potential -60 mV by two-electrode voltage clamp method relative to L-glutamate/glycine; assay type: cell-based; summary of the method: as §1
[8] = biological target: Glutamate receptor ionotropic, NMDA 2A (Rattus norvegicus) (UniProt Q00959); assay: Agonist activity at rat GluN2A expressed in Xenopus laevis oocytes assessed effect on current response at holding potential -60 mV by two-electrode voltage clamp method relative to L-glutamate/glycine; assay type: cell-based; summary of the method: as §1
[9] = biological target: Glutamate receptor ionotropic, NMDA 2D (Rattus norvegicus) (UniProt Q62645); assay: Agonist activity at rat GluN2D expressed in Xenopus laevis oocytes assessed as effect on current response at holding potential -60 mV by two-electrode voltage clamp method relative to L-glutamate/glycine; assay type: cell-based; summary of the method: as §1

SMILES	Activity [1]	solubility [2]	Activity [3]	Activity [4]	Activity [5]	Activity [6]	Activity [7]	Activity [8]	Activity [9]
CC(C)C(=O)OCc1ccc2cc(C(=O)O)ccc2c1	56%	Soluble	42%	73%	45%	–	–	–	–
O=C(O)c1ccc(CCc2ccc3cc(O)c(C(=O)O)cc3c2)cc1	115%	Soluble	92.6%	102%	95.8%	–	–	–	–
CCCCCc1ccc2cc(CC(=O)O)ccc2c1	60%	Soluble	37%	67%	67%	inactive	inactive	inactive	inactive
COc1cccc(/C=C/c2ccc3cc(O)c(C(=O)O)cc3c2)c1	30.8%	Soluble	29.9%	52.4%	24.9%	–	–	–	–
CC(C)COC(=O)c1ccc2cc(C(=O)O)ccc2c1	144%	Soluble	169%	159%	179%	–	–	–	–
CC(C)CCCc1ccc2cc(C(=O)O)c(C(=O)O)cc2c1	47%	Soluble	24%	92%	88%	inactive	inactive	inactive	inactive
CC(C)CCCc1ccc2cc(O)c(C(=O)O)cc2c1	113%	Soluble	180%	78%	113%	inactive	inactive	inactive	inactive
CCCCOc1ccc2cc(C(=O)O)ccc2c1	63%	Soluble	57%	55%	46%	inactive	inactive	inactive	inactive
CC(C)CCCc1ccc2ccc(C(=O)O)cc2c1	115%	Soluble	80%	123%	120%	inactive	inactive	inactive	inactive
CC(C)CC(Cc1ccc2cc(C(=O)O)ccc2c1)C(=O)O (racemic)	118%	Soluble	85%	104%	78%	inactive	inactive	inactive	inactive
O=C(O)c1ccc2cc(CCCCc3ccccc3)ccc2c1	123%	Soluble	115%	118%	120%	inactive	inactive	inactive	inactive
CC(C)CCC(=O)c1ccc2cc(C(=O)O)ccc2c1	99%	Soluble	79%	128%	82%	–	–	–	–
CC(C)C/C=C/c1ccc2cc(C(=O)O)ccc2c1	264%	Soluble	220%	135%	152%	inactive	inactive	inactive	inactive
CC(C/C=C/c1ccc2cc(C(=O)O)ccc2c1)C(=O)O (racemic)	105%	Soluble	97%	107%	97%	inactive	inactive	inactive	inactive
O=C(O)c1cc2cc(/C=C/c3ccccc3)ccc2oc1=O	114%	Soluble	119%	95.1%	92%	–	–	–	–
CC(C)CCCc1ccc2cc(C(=O)O)c(O)cc2c1	357%	Soluble	301%	178%	309%	inactive	inactive	inactive	inactive
O=C(O)c1ccc2cc(I)c3ccccc3c2c1	65.9%	Soluble	47.7%	109%	101%	inactive	inactive	inactive	inactive

SMILES	Activity [1]	solubility [2]	Activity [3]	Activity [4]	Activity [5]	Activity [6]	Activity [7]	Activity [8]	Activity [9]
O=C(O)c1cccc(/C=C/c2ccc3cc(O)c(C(=O)O)cc3c2)c1	76.8%	Soluble	61.4%	90.3%	70%	–	–	–	–
CCCCCc1ccc2cc(CO)ccc2c1	76%	Soluble	85%	89%	84%	inactive	inactive	inactive	inactive
O=C(O)c1cc2ccc(/C=C/c3ccccc3)cc2cc1C(=O)O	37.1%	Soluble	38.6%	55%	66.7%	–	–	–	–
CC(C)CSCc1ccc2cc(C(=O)O)ccc2c1	105%	Soluble	100%	113%	77%	–	–	–	–
O=C(O)c1cc2cc(CCc3ccccc3)ccc2cc1O	46.8%	Soluble	32.1%	71.4%	54.3%	–	–	–	–
O=C(O)c1cc2cc(CCc3ccccc3C(=O)O)ccc2cc1O	94.1%	Soluble	80.7%	91.8%	85.2%	–	–	–	–
CC(CCCc1ccc2cc(C(=O)O)ccc2c1)CC(=O)O (racemic)	96%	Soluble	71%	60%	64%	inactive	inactive	inactive	inactive
CC(CCCc1ccc2cc(C(=O)O)ccc2c1)C(=O)O (racemic)	98%	Soluble	107%	110%	85%	inactive	inactive	inactive	inactive
CC(C)CNC(=O)c1ccc2cc(C(=O)O)ccc2c1	46%	Soluble	99%	65%	65%	–	–	–	–
O=C(O)c1ccc(/C=C/c2ccc3cc(O)c(C(=O)O)cc3c2)cc1	85.2%	Soluble	67%	89.7%	89%	–	–	–	–
CCC/C=C/c1ccc2cc(C(=O)O)ccc2c1	82%	Soluble	68%	51%	58%	inactive	inactive	inactive	inactive
CCCCCc1ccc2cc(C(=O)O)ccc2c1Br	97%	Soluble	99%	73%	52%	inactive	inactive	inactive	inactive
O=C(O)c1cc2cc(/C=C/c3ccccc3C(=O)O)ccc2cc1O	83.7%	Soluble	103%	92.1%	84.5%	–	–	–	–
COc1ccccc1/C=C/c1ccc2cc(O)c(C(=O)O)cc2c1	61.7%	Soluble	71%	105%	74%	–	–	–	–
COc1ccc(/C=C/c2ccc3cc(O)c(C(=O)O)cc3c2)cc1	39.6%	Soluble	39%	42.7%	36%	–	–	–	–
CC(C)COCc1ccc2cc(C(=O)O)ccc2c1	83%	Soluble	72%	83%	49%	–	–	–	–
